In PMC7931646 (The Journal of Experimental Medicine, 2021):

Legend:
[1] = Kinetic solubility in simulated intestinal fluids; assay type: physicochemical
In short: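 Dissolved test compound concentration in FaSSIF or FeSSIF simulated intestinal fluids, determined by UV/Vis absorbance.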

[2] = Liver microsomal stability, rat; assay type: in vitro ADME; settings: liver microsomes
In short: (§1)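 Test compound at 1 µM was incubated for 30 min with liver microsomes at 1 mg/ml (human, rat or mouse). Result is percent of parent compound remaining.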

[3] = Liver microsomal stability, mouse; assay type: in vitro ADME; settings: liver microsomes
In short: as §1

CYP450 2C9 = CYP450 2C9 (Homo sapiens, UniProt P11712); test: CYP450 inhibition, recombinant isoform; assay type: in vitro ADME
CYP450 2D6 = CYP450 2D6 (Homo sapiens, UniProt P10635); test: CYP450 inhibition, recombinant isoform; assay type: in vitro ADME
In short: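 Recombinant human CYP450 isoforms were incubated with isoform-specific probe substrates; for CYP3A4 these were midazolam and testosterone. Inhibition was quantified by LC-MS/MS analysis of probe-substrate turnover.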

[4] = Plasma protein binding, equilibrium dialysis; assay type: in vitro ADME; settings: human
In short: (§2)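 Equilibrium dialysis of test compound in human, rat or mouse plasma against buffer across a semipermeable membrane. Compound concentrations in both compartments were measured by LC/MS, and percent bound was derived from them.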

[5] = Plasma protein binding, equilibrium dialysis; assay type: in vitro ADME; settings: rat
In short: as §2

[6] = Plasma protein binding, equilibrium dialysis; assay type: in vitro ADME; settings: mouse
In short: as §2

[7] = test system: S. typhimurium bacterial strains TA98, TA100, TA1535, TA1537; test: Non-GLP screening; assay type: cell-based, Salmonella typhimurium; settings: 5–100 µM, with and without Aroclor-induced rat liver S9
In short: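 Non-GLP mini-Ames screen using S. typhimurium TA98, TA100, TA1535 and TA1537, with and without Aroclor-induced rat liver S9. Test article was applied at 5–100 µM. Read-out was bacterial growth from reversion of the histidine mutation.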

dopamine D1 = dopamine D1 (Homo sapiens, UniProt P21728); test: CEREP off-target radioligand binding panel; settings: read-out: inhibition of ligand binding
In short: (§3)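 CEREP secondary-pharmacology panel of 55 receptors, transporters and ion channels. Test compound at 10 µM was assessed for inhibition of binding of a radiolabelled reference ligand specific to each target. Result is percent inhibition of ligand binding.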

histamine H1 = histamine H1 (Homo sapiens, UniProt P35367); test: CEREP off-target radioligand binding panel; settings: read-out: inhibition of ligand binding
In short: as §3

κ opioid receptors = test: CEREP off-target radioligand binding panel; settings: 10 µM
In short: as §3

[8] = test system: chloride channel (γ-aminobutyric acid–gated); test: CEREP off-target radioligand binding panel; settings: 10 µM
In short: as §3

[9] = Single-dose i.v./po PK in male CD-1 mice; assay type: in vivo, mouse; settings: for clearance: male, CD-1, mouse, plasma, iv, 1 mg/kg
In short: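 CD-1 mice received a single i.v. dose of 1 mg/kg (n = 12) or an oral gavage dose of 5 mg/kg (n = 12). Brains were collected at 1, 4, 8 and 12 h. Oral bioavailability came from i.v./po comparison; fabs came from kinetic analysis.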

[10] = Single-dose i.v./po PK in male Sprague-Dawley rats; assay type: in vivo, rat
In short: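 Sprague-Dawley rats received a single i.v. dose of 1 mg/kg (n = 13) or an oral dose of 5 mg/kg (n = 3). Plasma was sampled at 5 min (i.v. only), 15 and 30 min, 1, 2, 4, 8 and 12 h, and 24 and 48 h (po only). Oral bioavailability came from i.v./po comparison; fabs came from kinetic analysis.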

[11] = Single-dose i.v./po PK in cynomolgus macaques; assay type: in vivo, cynomolgus macaque; settings: for clearance: male, cynomolgus monkey, plasma, iv, 1 mg/kg
In short: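 Cynomolgus monkeys received a single i.v. dose of 1 mg/kg. Whole blood was collected at set time points and processed to plasma. Drug levels were measured with a bioanalytical method validated for NHP plasma. Clearance was derived from the plasma concentration–time data.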

[12] = test system: Aβ42 and Aβ40 levels in plasma and brain; test: 9-d repeat-dose efficacy in C57BL/6J mice; assay type: in vivo, mouse; settings: 10 mg/kg/d for 9 d
[13] = test system: Aβ42 and Aβ40 levels in plasma and brain; test: Acute single-dose time course efficacy in C57BL/6J mice; assay type: in vivo, mouse
[14] = test system: Aβ42, Aβ40, Aβ38 in plasma and brain extracts; test: Chronic 3-mo efficacy in PSAPP transgenic mice; assay type: in vivo, mouse; settings: 25 mg/kg/d po
In short: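 Female PSAPP (APPswe/PSEN1dE9) mice and wild-type C57BL/6J controls, 9–10 per group, housed at 22°C on a 12:12 h light cycle. Treatment began at 90 or 180 d of age: vehicle (80% PEG 400, 20% water, 0.1% Tween 20) or test compound 25 mg/kg/d by oral gavage for 3 mo. Brain Aβ peptides were then measured.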

[15] = 7-d dose range-finding toxicity and toxicokinetic study in rats; assay type: in vivo, rat
[16] = test system: Aβ38, Aβ40, Aβ42 in plasma; test: Acute single-dose escalation and time course efficacy in NHPs; assay type: in vivo, cynomolgus macaque
In short: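 Cynomolgus macaques, two male and two female. Escalation phase: single nasogastric doses of 0, 10, 30, 100 and 200 mg/kg, with blood taken 4 h post-dose. Repeat phase: 200 mg/kg for 2 d, then 100 mg/kg for 5 d, with blood on days 1 and 7 at predose and 1, 2, 4, 8 and 24 h. K3EDTA plasma was stored at ≤ −60°C. Aβ38/40/42 were measured by MSD multiplex assay.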

[17] = Metabolite profile in hepatocytes; assay type: in vitro ADME; settings: metabolite profiling in five species (mouse, rat, dog, NHP, human)
In short: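 Test compound at 1 µM was incubated at 37°C for 4 h with cryopreserved hepatocytes from mouse, rat, dog, monkey or human. Metabolite masses and relative abundance came from HPLC/MS/MS peak areas. Structures were characterised by LC/MS/MS on a Q-Trap instrument.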

[18] = single oral dose 5 mg/kg, 6–12 h after administration
[19] = PSAPP mice treated from 3 mo of age (prophylactic)
[20] = PSAPP mice treated from 6 mo of age (disease-modifying)

Sequence of dopamine D1 (P21728 whole entry): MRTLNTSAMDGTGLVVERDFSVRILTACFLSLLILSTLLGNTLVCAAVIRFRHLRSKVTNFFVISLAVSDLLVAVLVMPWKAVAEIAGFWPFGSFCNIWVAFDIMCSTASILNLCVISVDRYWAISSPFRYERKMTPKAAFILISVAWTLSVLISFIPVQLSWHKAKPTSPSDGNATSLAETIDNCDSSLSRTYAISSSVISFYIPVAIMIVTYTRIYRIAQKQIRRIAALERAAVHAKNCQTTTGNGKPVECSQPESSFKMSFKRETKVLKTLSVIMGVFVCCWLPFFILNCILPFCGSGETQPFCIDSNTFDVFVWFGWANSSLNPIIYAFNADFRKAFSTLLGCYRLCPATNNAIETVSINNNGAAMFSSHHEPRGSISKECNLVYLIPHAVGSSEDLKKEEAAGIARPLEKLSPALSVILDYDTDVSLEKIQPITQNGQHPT
Sequence of CYP450 2C9 (P11712 whole entry, canonical isoform): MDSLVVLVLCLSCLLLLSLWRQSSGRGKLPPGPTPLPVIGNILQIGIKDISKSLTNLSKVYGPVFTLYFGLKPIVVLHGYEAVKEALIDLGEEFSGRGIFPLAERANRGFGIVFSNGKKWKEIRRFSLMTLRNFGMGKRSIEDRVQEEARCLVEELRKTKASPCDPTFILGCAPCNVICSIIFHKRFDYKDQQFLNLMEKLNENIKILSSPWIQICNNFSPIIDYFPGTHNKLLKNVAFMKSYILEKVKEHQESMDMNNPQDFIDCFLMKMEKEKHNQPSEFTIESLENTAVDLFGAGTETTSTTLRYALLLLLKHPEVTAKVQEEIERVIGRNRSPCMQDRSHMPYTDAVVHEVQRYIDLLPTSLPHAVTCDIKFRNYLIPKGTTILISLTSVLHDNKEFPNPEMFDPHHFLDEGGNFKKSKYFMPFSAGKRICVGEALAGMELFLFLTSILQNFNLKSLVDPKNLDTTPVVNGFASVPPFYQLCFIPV
Sequence of histamine H1 (P35367 whole entry): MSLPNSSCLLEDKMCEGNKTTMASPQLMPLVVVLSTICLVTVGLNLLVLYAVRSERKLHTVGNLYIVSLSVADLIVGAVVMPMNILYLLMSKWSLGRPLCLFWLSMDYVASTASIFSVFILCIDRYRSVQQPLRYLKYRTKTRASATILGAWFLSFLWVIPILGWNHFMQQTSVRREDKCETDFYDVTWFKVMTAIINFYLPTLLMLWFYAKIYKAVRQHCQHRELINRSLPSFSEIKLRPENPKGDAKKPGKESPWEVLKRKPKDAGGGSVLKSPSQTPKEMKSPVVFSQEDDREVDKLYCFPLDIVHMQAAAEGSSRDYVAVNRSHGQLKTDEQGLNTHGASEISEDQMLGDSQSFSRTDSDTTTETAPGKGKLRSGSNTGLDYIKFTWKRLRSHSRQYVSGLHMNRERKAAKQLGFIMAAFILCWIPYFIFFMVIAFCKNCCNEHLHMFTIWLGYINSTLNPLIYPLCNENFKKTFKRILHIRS
Sequence of CYP450 2D6 (P10635 whole entry, canonical isoform): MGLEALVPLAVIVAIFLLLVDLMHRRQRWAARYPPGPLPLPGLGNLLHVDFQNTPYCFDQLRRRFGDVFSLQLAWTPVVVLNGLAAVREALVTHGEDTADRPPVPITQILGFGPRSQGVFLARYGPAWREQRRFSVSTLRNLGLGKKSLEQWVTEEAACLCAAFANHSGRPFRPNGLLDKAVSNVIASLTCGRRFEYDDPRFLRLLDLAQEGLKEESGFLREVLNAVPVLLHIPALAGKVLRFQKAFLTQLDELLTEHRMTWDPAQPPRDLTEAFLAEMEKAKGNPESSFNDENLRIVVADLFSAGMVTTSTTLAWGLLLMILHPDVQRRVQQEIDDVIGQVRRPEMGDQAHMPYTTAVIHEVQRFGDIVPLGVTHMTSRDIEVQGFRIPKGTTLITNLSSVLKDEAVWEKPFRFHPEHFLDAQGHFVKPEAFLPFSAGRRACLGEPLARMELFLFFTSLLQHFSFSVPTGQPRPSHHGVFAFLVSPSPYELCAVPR

## COc1nc(-c2cc(C)c(N[C@@H](C)c3cc(F)cc(F)c3)nn2)ccc1-n1cnc(C)c1 [Compound 2, (S)-N-(1-(3,5-difluorophenyl)ethyl)-6-(6-methoxy-5-(4-methyl-1H-imidazol-1-yl)pyridin-2-yl)-4-methylpyridazin-3-amine]
[1]; FaSSIF pH 6.5, UV/Vis absorbance
  FaSSIF dissolved compound concentration: 80
[1]; FeSSIF pH 5.8, UV/Vis absorbance
  FeSSIF dissolved compound concentration: 79
[2]
  remaining at 0.5 h, 1 µM: 76%
[3]
  remaining at 0.5 h, 1 µM: 91%
CYP450 2C9
  IC50: 4.4 µM
CYP450 2D6
  IC50: 11 µM
[4]
  % PPB H: 99.8%
[5]
  % PPB R: 99.9%
[6]
  % PPB M: 99.9%
[7]
  Ames: Negative
Dopamine D1
  inhibition at 10 µM: > 50%
Histamine H1
  inhibition at 10 µM: > 50%
κ opioid receptors
  inhibition of ligand binding: Greater than 50%
[8]
  inhibition of ligand binding: Greater than 50%
[9]; CL, mice
  clearance: 8 mL/min/kg
[9]; Cl, male CD-1 mice
  clearance: 8.05 mL/min/kg
[9]; mice, hepatic blood flow 95 ml/min/kg
  CL as percent of reported hepatic blood flow: < 10%
[9]; mice, kinetic analysis
  fraction of dose absorbed from intestinal lumen (fabs): ~90%
[10]; hepatic blood flow 75 ml/min/kg
  CL as percent of reported hepatic blood flow: < 10%
[10]; kinetic analysis
  fraction of dose absorbed from intestinal lumen (fabs): ~90%
[10]; male, Sprague-Dawley, rat, plasma, iv, 1 mg/kg, CL
  clearance: 6 mL/min/kg
[11]; NHPs, hepatic blood flow 50 ml/min/kg
  CL as percent of reported hepatic blood flow: < 10%
[11]; CL, NHPs
  clearance: 5.5 mL/min/kg
[11]; Cl, NHP
  clearance: 5.52 mL/min/kg
[12]
  elimination of detectable Aβ42 in brain: 100%
  reduction in plasma Aβ42 levels: > 90%
[13]; [18]
  reduction of brain Aβ42 levels: ~50%
  reduction of plasma Aβ42 levels: ~70%
[13]; single oral dose 10 mg/kg
  duration of appreciable lowering of brain Aβ42 peptide levels: ~24 h
  reduction of Aβ42 levels in brain at peak reduction: > 70%
  reduction of Aβ42 levels in plasma at peak reduction: > 90%
[13]; single oral dose 5 or 10 mg/kg
  time of maximal reduction of Aβ42 levels in plasma: 1 h
[14]; [19]
  reduction of brain Aβ42, detergent-insoluble (formic acid) extract: 54%
  reduction of brain Aβ42, detergent-soluble (RIPA buffer) extract: 44%
[14]; [20]
  reduction of brain Aβ42, detergent-insoluble (formic acid) extract: 39%
  reduction of brain Aβ42, detergent-soluble (RIPA buffer) extract: 45%
[15]; both, Sprague-Dawley, rat, in vivo
  NOAEL at 7 d: ≥ 50 mg/kg
[15]; rats, 7-d DRF
  safety margin over the efficacious dose (5 mg/kg): 10–20 fold
[16]
  effect on levels of Aβ38 in plasma: did not affect
[16]; 200 mg/kg, day 1 of repeat-dosing phase, for over 24 h
  sustained lowering of plasma Aβ42 and Aβ40 peptides: ~70%
[17]
  major metabolites: no major metabolites
  unique human metabolites: absence of any unique human metabolites
